High-throughput results as filed in PubChem.
RGS4 act: potentiators or activators of RGS4. HEK293 M3R/inducible RGS4, carbachol calcium flux Fluo4; stronger effect = lower value. B-score at 10 µM. actives 0.92% (n = 310,000);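 active = B-score of the integrated calcium signal more than 4 SD below the library mean, with starting fluorescence not abnormally high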;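 also: negative B-score means reduced calcium response which marks RGS4 activation or potentiation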
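test system = HEK293 cells with stable M3R and inducible RGS4 | schedule = recording 10 s baseline at 1 Hz, 100 s post-agonist | technique = Fluo4-AM (2 µM) calcium-flux fluorescence, kinetic read | measure = Agonist-evoked peak-minus-minimum fluorescence over baseline, integrated ratio, B score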
RGS4 inh: inhibitors of human RGS4; actives 0.45% (n = 310,000); B-score at 10 µM; HEK293 M3R/RGS4 inducible, Fluo-4 calcium flux; stronger effect = higher value; triggered by carbachol at its EC20;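 active = B-score, a plate-corrected calcium signal, over three deviations above library mean, with baseline fluorescence within five deviations of library mean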;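 also: RGS4 expression induced by doxycycline in cells with stable M3 receptor; B-score is computed from the integrated fluorescence ratio over baseline after carbachol; higher B-score means a larger calcium signal and so more RGS4 inhibition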
Target sequence (P49798 whole entry, looked up): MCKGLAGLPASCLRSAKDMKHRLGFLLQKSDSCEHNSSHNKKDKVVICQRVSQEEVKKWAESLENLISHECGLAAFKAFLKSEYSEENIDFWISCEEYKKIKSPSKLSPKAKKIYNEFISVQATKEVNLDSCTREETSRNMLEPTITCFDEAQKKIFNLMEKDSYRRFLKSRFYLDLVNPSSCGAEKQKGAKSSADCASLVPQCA
MrgX1 allo act: human MrgX1 positive allosteric modulation, primary screen | actives 0.63% (n = 310,000) | MrgX1-HEK293, Fluo-4 calcium flux, FDSS; stronger effect = higher value | AID 588675 | B-score at 10 µM;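 active = plate-corrected calcium response at least 3 library SD above typical, normal starting fluorescence, not activating the receptor alone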;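 also: compound read alongside a low EC10 to EC30 dose of BAM8-22 agonist; peak minus trough fluorescence over baseline measured at the second addition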
Target sequence (Q96LB2 whole entry, looked up): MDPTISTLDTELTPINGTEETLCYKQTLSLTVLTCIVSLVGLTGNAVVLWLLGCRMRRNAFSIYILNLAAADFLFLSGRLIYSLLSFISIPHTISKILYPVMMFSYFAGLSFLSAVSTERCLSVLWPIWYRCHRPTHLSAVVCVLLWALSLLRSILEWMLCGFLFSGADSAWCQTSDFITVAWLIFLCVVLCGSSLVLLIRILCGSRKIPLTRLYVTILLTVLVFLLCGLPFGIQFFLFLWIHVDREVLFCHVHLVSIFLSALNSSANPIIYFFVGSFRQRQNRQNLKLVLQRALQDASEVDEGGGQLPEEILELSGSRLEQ
MrgX1 antag: antagonists of human MrgX1 receptor. B-score at 10 µM. actives 1.3% (n = 310,000). MRGX1-HEK293 calcium flux, Fluo-4, BAM8-22 antagonism; stronger effect = lower value;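 active = calcium-response B-score plate-corrected more than 3 library SD below zero, starting fluorescence within 5 deviations, no agonist response on first addition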;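 also: peak minus trough fluorescence over baseline after final BAM8-22 challenge near maximal dose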
MrgX1 agonist: human MrgX1 receptor agonism, primary screen; Q96LB2; MrgX1-HEK293 cells, Fluo-4 calcium fluorescence, agonist mode; stronger effect = higher value; B-score at 10 µM; actives 0.44% (n = 310,000); AID 588627;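 active = calcium response B-score plate-corrected fluorescence ratio at least 3 library SD, with starting fluorescence B-score inside 5 SD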
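System – MrgX1-expressing HEK293 cells · Incubation – cells plated overnight, dye loaded 0.5 h 37 °C, 0.5 h room temperature · Technique – kinetic Fluo-4 NW fluorescence of intracellular calcium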
An asterisk follows results filed as active; i = inactive; . = no result given; ! = not confirmed by another sample. In the library only some 3.5% were active in any assay of this set; here they are far more common.

SMILES	RGS4 act	RGS4 inh	MrgX1 allo act	MrgX1 antag	MrgX1 agonist
CC(C)c1ccc2[nH]c3c(c2c1)[C@@H]1CCN2C(=O)CCC[C@H](C3)[C@H]12	i	i	i	i	i
COC(=O)CCc1c(C)c(C(=O)c2cc(F)c(F)c(F)c2F)c2ccccn12	i	i	i	i	i
COc1ccc(OCC(=O)NNC(=S)NC(=O)c2ccc([N+](=O)[O-])cc2)cc1	i	i	i	i	i
O=C(COC(=O)c1cc([N+](=O)[O-])ccc1N1CCOCC1)Nc1ccc(Cl)cc1	i	i	i	-8.3*	i
Cc1cccc(NC(=O)CSc2nnc(CNC(=O)c3ccc(S(=O)(=O)N(C)C)cc3)n2-c2ccc(F)cc2)c1	i	i	i	i	i
Cc1ccccc1N=C1SC(CC(=O)Nc2ccc3ccccc3c2)C(=O)N1Cc1ccccn1 (stereo not given)	i	i	i	-9.7*	i
CC12CCC(C/C1=N/NC(=O)Nc1ccccc1)C2(C)C (stereo not given)	i	i	13*	i	i
BrC(=C\c1ccccc1)/C=N/Nc1nc(N2CCOCC2)nc(N2CCOCC2)n1	i	i	i	i	i
NC(N)=N/N=C/c1ccc(Cl)c(Cl)c1	i	i	i	i	31*
NC(=O)C1CCN(C2=C(Cl)C(=O)c3ccccc3C2=O)CC1	i	i	i	i	30*
COC(=O)C1=C(C)N(C)C(C)=C(C(=O)OC)C1c1ccncc1	i	i	i	i	i
CCN(CC)CCCNCC(=O)Nc1ccc(OC)c(Cl)c1	i	i	i	i	i
COc1ccccc1-n1cc(CN2CCN(C3CCCC3)C(CCO)C2)cn1 (stereo not given)	i	i	i	i	i
O=C(/C=C/c1ccc([N+](=O)[O-])cc1)/C=C/c1ccco1	i	16*	i	i	i
CC(C)(C)N(Cc1ccccc1)C(=O)CSc1ncn[nH]1	i	i	i	i	i
COc1cc(C(C)=O)ccc1OCC(=O)N(CCC1=CCCCC1)c1c(N)n(Cc2ccccc2)c(=O)[nH]c1=O	i	i	i	i	i
O=[N+]([O-])c1ccc(NC(=S)NCCc2ccc(Cl)cc2)cc1	i	i	i	-6*	i
COc1ccc(-c2cn[nH]c2-c2ccc(OCc3ccc([N+](=O)[O-])cc3)cc2O)cc1OC	i	i	i	i	i
O=C(CSCc1cccc(Br)c1)N/N=C/c1ccc2c(c1)OCO2	i	i	i	-5.4*	i
COc1ccc(-c2csc(NC(=O)c3ccc(OCC(=O)N4CCOCC4)c(OC)c3)n2)cc1OC	-8.8*	i	i	i	i
CC(C)Cc1ccc(C(C)C(=O)OCC(=O)c2c[nH]c3ccccc23)cc1 (stereo not given)	-7.3*	i	i	i	i
CSCC[C@H](NC(=O)c1ccc2ccccc2c1)C(=O)N1CCC2(CC1)NCCc1[nH]cnc12	-7.6*	i	i	i	i
Cc1cc2cccc(C)c2nc1SCC(=O)NNC(=O)c1ccco1	i	i	12*	i	i
CC1CCCN(C(=O)CSc2ncccn2)C1 (stereo not given)	i	i	i	i	i
CCc1nnc(NC(=O)CCN2C(=O)/C(=C/c3cc(OC)c(OC)c(OC)c3)SC2=S)s1	i	i	i	i	i
SMILES	RGS4 act	RGS4 inh	MrgX1 allo act	MrgX1 antag	MrgX1 agonist
CCN(CC)c1ccc(S(=O)(=O)N2CCOCC2)cc1NC(=O)COC(=O)/C=C/c1ccc(C)o1	-9.6*	i	i	i	i
COc1ccc(CN2CCCC(C(=O)c3cccc(C(F)(F)F)c3)C2)cc1O (stereo not given)	-7.6*	i	i	i	i
Cn1ncc([N+](=O)[O-])c1C(=O)NC1CCCCC1	i	i	i	i	i
C#CCOc1c(Cl)cc(/C=C2/C(=O)ON=C2C)cc1OC	i	i	i	i	i
CCOc1cc(/C=C2\SC(=S)N(NS(=O)(=O)c3ccccc3)C2=O)ccc1O	i	i	i	i	34*
COc1ccc(CCNC(=O)C2CCC(=O)N(CC3CCCCC3)C2)cc1 (stereo not given)	-7.1*	i	.	.	.
O=C(COC(=O)c1ccc(-c2ccc([N+](=O)[O-])cc2)o1)NC(=O)NC1CCCCC1	-7*	i	i	i	i
Cc1ccc(Oc2ncccc2/C=N/OCc2ccc(Cl)cc2Cl)cc1	i	i	7.3*	i	i
CC(=O)N(C)c1ccc(NC(=O)Nc2ccc(C)c(C)c2)cc1	-7.4*	i	i	i	i
COC(=O)c1cc(=O)n2c(-c3ccccc3)csc2n1	i	i	i	i	i
Nc1nonc1C(=O)NCCNC(=O)c1cccc(Cl)c1	i	i	i	i	i
Cc1ccc2oc(-c3cccc(NC(=S)NC(=O)c4cccs4)c3)nc2c1	i	i	i	i	i
Cc1ccc(-c2nn(-c3ccccc3)cc2/C=C2\SC(=S)N(CC(=O)O)C2=O)cc1	i	i	i	i	i
N#CCCN(C(=O)COC(=O)c1ccc(CNS(=O)(=O)c2ccc(F)c(Cl)c2)cc1)c1ccc(F)cc1	-8.8*	i	i	i	i
CCN(CC)c1ccc(/C=C2\C(=O)N(c3nnc(C)c(=O)[nH]3)N=C2C)cc1	i	i	i	i	42*
Nc1[nH]c2cc([N+](=O)[O-])ccc2c1-c1ccccn1	i	i	i	-7.6*	i
O=S1(=O)CC(O)C(N(CCO)C(=S)Nc2ccccc2)C1 (stereo not given)	i	i	i	i	i
CC(C)C(=O)Nc1cccc(-c2nc3ncccc3o2)c1	i	i	i	i	i
Cc1nn(Cc2ccccc2)c(Cl)c1C(=O)NCc1ccco1	i	i	i	i	i
COc1cccc(C(C(=O)NCc2ccco2)N(Cc2ccco2)C(=O)Cn2nnc3ccccc32)c1 (stereo not given)	-7.2*	i	i	i	i
O=[N+]([O-])c1ccc(N2CCC(=NOCc3ccc(Cl)cc3)CC2)cc1	-8.2*	i	i	i	i
CCOC(=O)c1cc(-c2ccc(/C=C3/C(=O)N(c4ccc(C(=O)O)cc4)N=C3C)o2)ccc1Cl	-7.3*	i	i	i	i
CCCOc1ccc(C(=O)NNC(=S)NC(=O)c2cc(-c3ccccc3)nc3ccccc23)cc1	-9.3*	i	i	-4.7*	i
O=C(COC(=O)CNS(=O)(=O)c1ccc(Br)cc1Cl)NC1CC1	i	i	i	i	i
CCOc1cc(N2CCOCC2)c(OCC)cc1NC(=O)c1ccc(OC(C)C)cc1	i	i	i	i	i
